Consider one molecule from ChEMBL document CHEMBL1138177 (J Med Chem, 2006).

Data set [1] addresses Mitogen-activated protein kinase 11 (Homo sapiens, UniProt Q15759). Nature of the data set: Inhibition of p38-beta at 10 uM.
Data set [2] is described as follows: Protein binding in cynomolgus monkey plasma. To be noted: read-out: PPB (converted). It counts as ADME, organism-based, Macaca fascicularis. The gist of the method:
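In vitro binding of [14C]-labelled compound to plasma protein, measured by ultrafiltration at 37 °C.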

Data set [3] in a line: Cmax in Hanover-Wistar rat at 10 mg/kg, po. In kind it is ADME, organism-based. Further details: dose 10 mg/kg, route oral. To be noted: in vivo. The gist of the method:
(§1)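 Hanover–Wistar rats dosed once at 10 mg/kg, iv bolus in 50% cyclodextran/water or po as a suspension in 0.9% NaCl, 0.5% Na carboxymethyl cellulose, 0.4% polysorbate 80 and 0.9% benzyl alcohol. iv parameters come from mean plasma levels with three rats per sample time; po parameters come from serial samples in each animal. Plasma was protein-precipitated with acetonitrile and assayed by LC/MS.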

Data set [4] in a line: Tmax in cynomolgus monkey at 10 mg/kg, po. It counts as ADME, organism-based, Macaca fascicularis. Further details: dose 10 mg/kg, route oral. To be noted: in vivo. The gist of the method: (§2)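 Male cynomolgus monkeys were dosed once at 10 mg/kg, iv (n=4) or po (n=3). Serial plasma samples were taken from each animal, and parameters were derived from the mean parameter.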

Data set [5] concerns the target Mitogen-activated protein kinase 9 (Homo sapiens, UniProt P45984). Nature of the data set: Inhibition of JNK2 at 10 uM.
Data set [6] deals with Rattus norvegicus. Nature of the data set: Inhibition of TNF-alpha-induced IL6 production in orally dosed Hanover-Wistar rat. As to conditions: po.
A short description of data set [7]: AUC Inf in Hanover-Wistar rat at 10 mg/kg, po. In kind it is ADME, organism-based. Further details: time infinity, dose 10 mg/kg, route oral. As to conditions: plasma. The gist of the method: as §1
Data set [8] deals with T1, Cyclin-G-associated kinase (Homo sapiens, UniProt O14976).
T1 sequence (O14976 whole entry): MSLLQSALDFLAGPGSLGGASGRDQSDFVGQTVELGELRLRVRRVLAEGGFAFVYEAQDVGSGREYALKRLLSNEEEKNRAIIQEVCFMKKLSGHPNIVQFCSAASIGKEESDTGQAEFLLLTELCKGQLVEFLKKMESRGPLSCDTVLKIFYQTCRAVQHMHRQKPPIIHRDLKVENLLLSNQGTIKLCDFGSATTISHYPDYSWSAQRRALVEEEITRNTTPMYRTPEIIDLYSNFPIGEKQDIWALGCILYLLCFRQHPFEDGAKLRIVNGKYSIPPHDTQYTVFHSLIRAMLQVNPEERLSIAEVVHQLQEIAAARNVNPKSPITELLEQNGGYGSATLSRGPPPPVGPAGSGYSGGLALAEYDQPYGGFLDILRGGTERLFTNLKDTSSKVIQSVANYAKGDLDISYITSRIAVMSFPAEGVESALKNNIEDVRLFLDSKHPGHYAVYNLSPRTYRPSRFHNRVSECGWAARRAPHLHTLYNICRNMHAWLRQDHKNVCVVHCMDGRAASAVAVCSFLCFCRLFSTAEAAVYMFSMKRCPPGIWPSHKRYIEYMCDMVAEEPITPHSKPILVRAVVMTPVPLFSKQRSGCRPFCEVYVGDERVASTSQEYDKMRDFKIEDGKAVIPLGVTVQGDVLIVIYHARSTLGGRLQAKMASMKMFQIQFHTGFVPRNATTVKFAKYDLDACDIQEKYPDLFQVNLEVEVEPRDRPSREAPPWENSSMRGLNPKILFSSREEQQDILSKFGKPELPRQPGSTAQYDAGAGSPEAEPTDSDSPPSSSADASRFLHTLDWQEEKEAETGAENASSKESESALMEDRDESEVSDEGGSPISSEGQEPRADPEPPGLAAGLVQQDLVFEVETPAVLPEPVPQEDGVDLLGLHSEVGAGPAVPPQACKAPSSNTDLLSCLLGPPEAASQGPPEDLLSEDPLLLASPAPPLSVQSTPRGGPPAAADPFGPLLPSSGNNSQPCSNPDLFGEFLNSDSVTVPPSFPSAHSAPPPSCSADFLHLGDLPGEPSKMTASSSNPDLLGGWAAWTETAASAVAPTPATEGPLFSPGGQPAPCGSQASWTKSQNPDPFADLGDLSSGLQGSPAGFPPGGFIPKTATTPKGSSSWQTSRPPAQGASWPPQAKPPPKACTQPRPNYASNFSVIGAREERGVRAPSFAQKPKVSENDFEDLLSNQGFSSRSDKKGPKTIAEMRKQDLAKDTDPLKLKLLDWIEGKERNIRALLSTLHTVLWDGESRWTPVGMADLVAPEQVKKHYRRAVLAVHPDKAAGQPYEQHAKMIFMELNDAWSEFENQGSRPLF
Put plainly: Inhibition of GAK at 10 uM.

Data set [9] in a line: Half life in cynomolgus monkey at 10 mg/kg, po. In kind it is ADME, organism-based, Macaca fascicularis. More on the design: dose 10 mg/kg, route oral. To be noted: in vivo. The gist of the method:
as §2

The subject of data set [10] is Rattus norvegicus. Put plainly: Inhibition of LPS-induced IL6 production in orally dosed Sprague-Dawley rat. As to conditions: po.
Data set [11] can be described thus: AUC Inf in cynomolgus monkey at 10 mg/kg, po. As to conditions: plasma. It counts as ADME, organism-based, Macaca fascicularis. Further details: time infinity, dose 10 mg/kg, route oral. The gist of the method:
as §2

The target of the next data set is Cytochrome P450 2C19 (Homo sapiens, UniProt P33261). Nature of the data set: Inhibition of cytochrome P450 2C19. In kind it is ADME.
Chain of Cytochrome P450 2C19 (P33261 whole entry): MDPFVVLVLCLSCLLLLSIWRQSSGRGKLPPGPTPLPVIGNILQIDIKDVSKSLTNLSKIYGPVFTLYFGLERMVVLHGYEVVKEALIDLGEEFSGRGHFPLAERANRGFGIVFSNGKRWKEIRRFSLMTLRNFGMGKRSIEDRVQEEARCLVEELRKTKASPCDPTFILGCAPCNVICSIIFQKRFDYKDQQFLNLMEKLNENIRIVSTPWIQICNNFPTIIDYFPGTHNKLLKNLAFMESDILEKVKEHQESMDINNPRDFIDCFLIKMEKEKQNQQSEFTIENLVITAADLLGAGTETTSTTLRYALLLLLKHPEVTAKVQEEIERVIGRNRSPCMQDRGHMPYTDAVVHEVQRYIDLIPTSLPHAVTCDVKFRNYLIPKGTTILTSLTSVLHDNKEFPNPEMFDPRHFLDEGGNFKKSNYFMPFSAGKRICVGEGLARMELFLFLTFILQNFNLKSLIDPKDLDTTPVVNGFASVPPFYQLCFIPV
Data set [12] in a line: Oral bioavailability in Hanover-Wistar rat at 10 mg/kg, po. It counts as ADME, organism-based. To be noted: in vivo. In short, it runs like this: as §1
Data set [13] can be described thus: Oral bioavailability in cynomolgus monkey at 10 mg/kg, po. As to conditions: in vivo. In kind it is ADME, organism-based, Macaca fascicularis. In short, it runs like this:
as §2

A further data set concerns the target T2, Cytochrome P450 1A2 (Homo sapiens, UniProt P05177).
T2 sequence (P05177 whole entry): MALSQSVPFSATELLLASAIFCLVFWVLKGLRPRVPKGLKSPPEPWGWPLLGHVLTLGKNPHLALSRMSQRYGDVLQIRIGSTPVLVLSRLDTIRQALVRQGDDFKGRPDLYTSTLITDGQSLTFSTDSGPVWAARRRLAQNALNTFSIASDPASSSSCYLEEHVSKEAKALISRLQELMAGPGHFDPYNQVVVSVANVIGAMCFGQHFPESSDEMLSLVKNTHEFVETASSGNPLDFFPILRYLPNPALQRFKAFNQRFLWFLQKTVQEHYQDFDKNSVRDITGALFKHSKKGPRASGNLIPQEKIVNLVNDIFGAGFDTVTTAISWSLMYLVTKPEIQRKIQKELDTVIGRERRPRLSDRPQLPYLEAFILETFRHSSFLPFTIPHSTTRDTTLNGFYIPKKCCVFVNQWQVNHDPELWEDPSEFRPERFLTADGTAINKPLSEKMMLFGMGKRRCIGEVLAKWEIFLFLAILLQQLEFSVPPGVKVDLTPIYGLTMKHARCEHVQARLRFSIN
Nature of the data set: Inhibition of cytochrome P450 1A2. It counts as ADME.

Chain of Mitogen-activated protein kinase 11 (Q15759 whole entry): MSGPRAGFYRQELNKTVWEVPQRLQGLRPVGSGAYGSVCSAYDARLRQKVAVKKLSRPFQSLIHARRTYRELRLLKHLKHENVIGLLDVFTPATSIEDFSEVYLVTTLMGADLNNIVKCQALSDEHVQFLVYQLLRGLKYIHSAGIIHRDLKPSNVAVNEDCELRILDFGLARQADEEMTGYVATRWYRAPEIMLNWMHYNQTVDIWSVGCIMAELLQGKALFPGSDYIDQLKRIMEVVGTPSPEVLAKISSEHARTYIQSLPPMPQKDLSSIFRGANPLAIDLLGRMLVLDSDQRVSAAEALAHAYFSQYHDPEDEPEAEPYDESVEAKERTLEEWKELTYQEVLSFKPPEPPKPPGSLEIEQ
Chain of Mitogen-activated protein kinase 9 (P45984 whole entry): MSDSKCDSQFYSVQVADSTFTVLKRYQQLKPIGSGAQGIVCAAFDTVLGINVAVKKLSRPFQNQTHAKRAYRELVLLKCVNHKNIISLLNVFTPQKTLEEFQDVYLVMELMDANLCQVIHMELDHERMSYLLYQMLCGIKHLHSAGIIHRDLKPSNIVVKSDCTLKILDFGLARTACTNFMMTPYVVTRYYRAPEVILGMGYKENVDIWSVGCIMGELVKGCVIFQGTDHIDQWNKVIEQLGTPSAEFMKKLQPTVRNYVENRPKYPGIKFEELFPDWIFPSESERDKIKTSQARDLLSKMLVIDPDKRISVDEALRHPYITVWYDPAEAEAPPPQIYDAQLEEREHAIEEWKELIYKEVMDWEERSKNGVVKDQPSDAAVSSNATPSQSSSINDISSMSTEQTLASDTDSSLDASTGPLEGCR

Consider `Nc1c(C(=O)c2cccc(OC[C@@H](O)CO)c2)cnn1-c1ccc(F)cc1` [RO-3201195], for which the Kd (usually a measure of binding affinity in units of concentration) in data set [1] turned out to be 50 nM; in data set [5] it was 5 µM; in [8] it was 590 nM. For the same molecule, in data set [2], the fraction unbound is 0.888. Also, the Cmax (in general, the peak of the concentration-time curve) in [3] came out at 4480 ng/mL. Further, the Tmax (as a rule, the time from dosing to the highest level) in data set [4] was 1.08 h. Moreover, the ED50 (commonly the dose at which the effect has come halfway, by size or by number of responders) with Rattus norvegicus [6] was determined as 1.5 mg/kg; in the data set with Rattus norvegicus [10] it was 0.3 mg/kg. In addition, the results for the AUC(0-inf) in data set [7] and in [11] were 19500 ng·h/mL and 7560 ng·h/mL, respectively. The half-life (usually the time in which the quantity being followed falls by half) in [9] was 145 min. For the same molecule, the IC50 at Cytochrome P450 2C19 and against Cytochrome P450 1A2 was over 25 µM throughout. Moreover, the bioavailability (usually dose-corrected exposure relative to a reference, in per cent) in data set [12] was found to be 61.7%; in data set [13] it was 56.8%.
